Measurements taken from ChEMBL document CHEMBL2040797, “Synthesis of benzimidazoles bearing oxadiazole nucleus as anticancer agents” (2012).

Columns and labels:
Assay type in all cases: functional
EKVX [1] = test: Growth inhibition of human EKVX cells at 10 uM after 48 hrs by sulforhodamine B assay; details: read-out: GI
In short: (§1)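 NCI one-dose primary screen at 10 (printed mM) across the 60-line panel. Cells in RPMI 1640 with 5% FBS and 2 mM L-glutamine, plated at 5000–40,000 cells/well and incubated 24 h before dosing. Exposure 48 h at 37 °C, 5% CO2. Adherent cells were fixed with cold TCA, suspension cells fixed after settling. SRB stain, absorbance 515 nm. Reported as percent growth of treated cells relative to control.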

COLO 205 = test: Growth inhibition of human COLO205 cells at 10 uM after 48 hrs by sulforhodamine B assay; details: COLO 205, 48 h, read-out: GI; in short: as §1
HT-29 = test: Growth inhibition of human HT-29 cells at 10 uM after 48 hrs by sulforhodamine B assay; details: HT-29, 48 h, read-out: GI; in short: as §1
SW-620 = test: Growth inhibition of human SW620 cells at 10 uM after 48 hrs by sulforhodamine B assay; details: SW-620, 48 h, read-out: GI
In short: (§2)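 NCI-60 single-dose screen. Cells grown in RPMI 1640 with 5% FBS and L-glutamine, plated at 5000–40,000 cells/well by doubling time, and preincubated 24 h at 37 °C, 5% CO2. Compound stocks in DMSO, added at one concentration, then incubated 48 h. Adherent cells fixed with cold TCA (10% final), stained with 0.4% SRB, dye solubilized in 10 mM Tris base, A515 read. Reported as percent growth relative to untreated control.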

SF-539 = test: Growth inhibition of human SF539 cells at 10 uM after 48 hrs by sulforhodamine B assay; details: SF-539, 48 h, read-out: GI; in short: as §1
U-251 = test: Growth inhibition of human U251 cells at 10 uM after 48 hrs by sulforhodamine B assay; details: U-251, 48 h, read-out: GI; in short: as §2
Malme-3M = test: Growth inhibition of human MALME-3M cells at 10 uM after 48 hrs by sulforhodamine B assay; details: read-out: GI; in short: as §1
M14 = test: Growth inhibition of human M14 cells at 10 uM after 48 hrs by sulforhodamine B assay; details: M14, 48 h, read-out: GI; in short: as §1
SK-MEL-2 = test: Growth inhibition of human SK-MEL-2 cells at 10 uM after 48 hrs by sulforhodamine B assay; details: SK-MEL-2, 48 h, read-out: GI; in short: as §1
UACC-62 [2] = test: Growth inhibition of human UACC62 cells at 10 uM after 48 hrs by sulforhodamine B assay; details: UACC-62, 48 h, read-out: GI; in short: as §2
RXF 393 = test: Growth inhibition of human RXF393 cells at 10 uM after 48 hrs by sulforhodamine B assay; details: RXF 393, 48 h, read-out: GI; in short: as §1
SN12C = test: Growth inhibition of human SN12C cells at 10 uM after 48 hrs by sulforhodamine B assay; details: read-out: GI; in short: as §2
[3] = Growth inhibition of human Hs 578T cells at 10 uM after 48 hrs by sulforhodamine B assay; details: read-out: GI; in short: as §1
T47D = test: Growth inhibition of human T47D cells at 10 uM after 48 hrs by sulforhodamine B assay; details: read-out: GI; in short: as §2
HL-60(TB) = test: Cytotoxicity against human HL-60(TB) cells after 48 hrs by sulforhodamine B assay; details: HL-60, 48 h
In short: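 NCI 60-panel five-dose assay. Cells are grown in RPMI 1640 with 5% FBS and L-glutamine. They are plated at 5000–40,000 cells/well according to doubling time and pre-incubated 24 h at 37 °C, 5% CO2. DMSO-stock compound is added at five 10-fold or ½-log dilutions for 48 h. Settled suspension cells are fixed, then SRB-stained and read at 515 nm. Percent growth is computed from time-zero, control and treated absorbances, and LC50 is taken where protein falls 50% below the starting level.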

MOLT-4 = test: Cytotoxicity against human MOLT4 cells after 48 hrs by sulforhodamine B assay; details: MOLT-4, 48 h
In short: (§3)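 NCI 60-panel screen. Cells were grown in RPMI 1640 with 5% FBS and L-glutamine and plated at 5000–40,000 cells/well according to doubling time. They were preincubated 24 h at 37 °C, 5% CO2, then exposed 48 h to five 10-fold dilutions. Adherent cells were fixed with cold TCA, final 10%; suspension cells were fixed after settling. Cells were stained with 0.4% SRB and read at 515 nm. Tz/C/Ti growth curves gave GI50, TGI and LC50.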

SR = test: Cytotoxicity against human SR cells after 48 hrs by sulforhodamine B assay; in short: as §3
EKVX [4] = test: Cytotoxicity against human EKVX cells after 48 hrs by sulforhodamine B assay; in short: as §3
NCI-H226 = test: Cytotoxicity against human NCI-H226 cells after 48 hrs by sulforhodamine B assay; details: NCI-H226, 48 h; in short: as §3
SNB-19 = test: Cytotoxicity against human SNB19 cells after 48 hrs by sulforhodamine B assay; details: SNB-19, 48 h; in short: as §3
UACC-62 [5] = test: Cytotoxicity against human UACC62 cells after 48 hrs by sulforhodamine B assay; details: UACC-62, 48 h
In short: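 NCI 60 panel five-dose screen. Cells in RPMI 1640 with 5% FBS and 2 mM L-glutamine, plated at 5000–40,000 cells/well and preincubated 24 h. Compounds were tested at five 10-fold concentrations (0.01–100) for 48 h at 37 °C, 5% CO2. Cells were fixed with TCA and stained with SRB, absorbance 515 nm. GI50, TGI and LC50 were taken from % growth curves against time-zero and control.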

OVCAR-4 = test: Cytotoxicity against human OVCAR4 cells after 48 hrs by sulforhodamine B assay; details: OVCAR-4, 48 h; in short: as §3
OVCAR-5 = test: Cytotoxicity against human OVCAR5 cells after 48 hrs by sulforhodamine B assay; details: OVCAR-5, 48 h; in short: as §3
SK-OV-3 = test: Cytotoxicity against human SKOV3 cells after 48 hrs by sulforhodamine B assay; details: SK-OV-3, 48 h; in short: as §3
MDA-MB-231 = test: Cytotoxicity against human MDA-MB-231 cells after 48 hrs by sulforhodamine B assay; details: MDA-MB-231, 48 h; in short: as §3
A549 = test: Growth inhibition of human A549 cells at 10 uM after 48 hrs by sulforhodamine B assay; details: A549, 48 h, read-out: GI; in short: as §1
[6] = read-out: LC50 (the source's name)

Compound: O=C(CCc1nnc(-c2ccc(Cl)cc2Cl)o1)c1nc2ccccc2[nH]1
- inhibition of growth at 10 µM (EKVX [1]): 39%
- inhibition of growth at 10 µM (COLO 205): 37.4%
- inhibition of growth at 10 µM (HT-29): 90.6%
- inhibition of growth at 10 µM (SW-620): 64.2%
- inhibition of growth at 10 µM (SF-539): 4.76%
- inhibition of growth at 10 µM (U-251): 47.5%
- inhibition of growth at 10 µM (Malme-3M): 20.7%
- inhibition of growth at 10 µM (M14): 44.2%
- inhibition of growth at 10 µM (SK-MEL-2): 40.6%
- inhibition of growth at 10 µM (UACC-62 [2]): 57.7%
- inhibition of growth at 10 µM (RXF 393): 18.4%
- inhibition of growth at 10 µM (SN12C): 38.8%
- inhibition of growth at 10 µM [3]: 17.7%
- inhibition of growth at 10 µM (T47D): 48%
- GI50 (HL-60(TB)): 2.23 µM
- TGI (HL-60(TB)): 19.3 µM
- CC50 (HL-60(TB); [6]): 100 µM
- GI50 (MOLT-4): 4.07 µM
- TGI (MOLT-4): 25.8 µM
- CC50 (MOLT-4; [6]): 100 µM
- GI50 (SR): 2.63 µM
- TGI (SR): 15.2 µM
- CC50 (SR; [6]): 100 µM
- GI50 (EKVX [4]): 5.48 µM
- TGI (EKVX [4]): 100 µM
- CC50 (EKVX [4]; [6]): 100 µM
- GI50 (NCI-H226): 6.66 µM
- TGI (NCI-H226): 31.2 µM
- CC50 (NCI-H226; [6]): 100 µM
- GI50 (SNB-19): 17.4 µM
- TGI (SNB-19): 100 µM
- CC50 (SNB-19; [6]): 100 µM
- GI50 (UACC-62 [5]): 3.34 µM
- TGI (UACC-62 [5]): 27.8 µM
- CC50 (UACC-62 [5]; [6]): 100 µM
- GI50 (OVCAR-4): 5.93 µM
- TGI (OVCAR-4): 100 µM
- CC50 (OVCAR-4; [6]): 100 µM
- GI50 (OVCAR-5): 7.82 µM
- TGI (OVCAR-5): 100 µM
- CC50 (OVCAR-5; [6]): 100 µM
- GI50 (SK-OV-3): 4.6 µM
- TGI (SK-OV-3): 30.5 µM
- CC50 (SK-OV-3; [6]): 100 µM
- GI50 (MDA-MB-231): 2.68 µM
- TGI (MDA-MB-231): 42.6 µM
- CC50 (MDA-MB-231; [6]): 100 µM
- inhibition of growth at 10 µM (A549): 30.3%
